Measured values gathered from unrelated publications.
CA12: Carbonic anhydrase 12 (CA12, Homo sapiens, UniProt O43570)
SLC6A3: Sodium-dependent dopamine transporter (SLC6A3, Homo sapiens, UniProt Q01959)

| SMILES | target | test | conditions | Ki [nM] |
| --- | --- | --- | --- | --- |
| O=C(Nc1ccc2c(c1)C=CCP(=O)(O)O2)c1ccc(I)cc1 | CA12 | enzyme activity, inhibitor, stopped-flow |  | 57.5 |
| CCCCC1CNC2CCc3ccc(OC)cc3C12 (racemic) | SLC6A3 | ligand displacement, radioligand |  | > 10000 |
| COC(=O)[C@H]1[C@@H](c2ccc(Cl)cc2)C[C@@H]2CC[C@H]1N2CCCCCCCCCc1c2ccccc2cc2ccccc12 | SLC6A3 | ligand displacement, radioligand | pH 7.4 | 24 |
| Cc1c(Cl)c(=O)oc2cc(OCCCC[Se]C#N)ccc12 | CA12 | enzyme activity, inhibitor, stopped-flow |  | 71.6 |
| COc1ccc(NC(=O)Nc2ccc3c(c2)C=CCP(=O)(O)O3)cc1 | CA12 | enzyme activity, inhibitor, stopped-flow |  | > 10000 |
| COc1cc2c(cc1OC)CN(CCc1ccc(NC(=O)c3cccc4c(=O)c5cccc(OC)c5[nH]c34)cc1)CC2 | D(3) dopamine receptor (DRD3, Homo sapiens, UniProt P35462) | cell-free assay |  | 77 |
| CCOP1(=O)CC=Cc2cc(N)ccc2O1 (stereo not drawn) | CA12 | enzyme activity, inhibitor, stopped-flow |  | 16.6 |
| COC(=O)[C@H]1[C@@H](c2ccc(Cl)c(Cl)c2)C[C@@H]2CC[C@H]1N2CCCOCc1ccc2cc3ccccc3cc2c1 | SLC6A3 | ligand displacement, radioligand | pH 7.4, cell membranes | 204 |
| Cc1cc(=O)oc2cc(OCCCC[Se]C#N)ccc12 | CA12 | enzyme activity, inhibitor, stopped-flow |  | 51.6 |
